Data: ChEMBL document CHEMBL1154054, “Novel 4-(morpholin-4-yl)-N'-(arylidene)benzohydrazides: synthesis, antimycobacterial activity and QSAR investigations” (Eur J Med Chem, 2009)

Experiments:
Assay type in all cases: functional
Design in all cases: scale not given: the % may be the effect or the level left
[1] = system: Mycobacterium tuberculosis; assay: Antimycobacterial activity against Mycobacterium tuberculosis H37Rv assessed as reduction in relative light units at 5 ug/ml after 72 hrs by LRP assay
Outline: (§1)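 Luciferase reporter phage assay on M. tuberculosis (H37Rv, or clinical isolates resistant to S, H, R and E). Each sample had two drug-free controls and four drug concentrations, incubated 72 h at 37 °C. High-titer phAE129 phage plus 0.1 M CaCl₂ was added, then 4 h at 37 °C. Equal volume D-luciferin (0.3 mM, pH 4.5 citrate) was added; RLU integrated 10 s, duplicate mean; % RLU reduction vs control.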

[2] = system: Mycobacterium tuberculosis; assay: Antimycobacterial activity against Mycobacterium tuberculosis H37Rv assessed as reduction in relative light units at 0.05 ug/ml after 72 hrs by LRP assay; outline: as §1
[3] = system: Mycobacterium tuberculosis; assay: Antimycobacterial activity against Mycobacterium tuberculosis H37Rv assessed as reduction in relative light units at 10 ug/ml after 72 hrs by LRP assay; outline: as §1
[4] = system: Mycobacterium tuberculosis; assay: Antimycobacterial activity against Mycobacterium tuberculosis H37Rv assessed as reduction in relative light units at 0.5 ug/ml after 72 hrs by LRP assay; outline: as §1

Compound	Activity [1] [%]	Activity [2] [%]	Activity [3] [%]	Activity [4] [%]
NNC(=O)c1ccncc1 [ISONIAZID]	99.01	96	98.99	98.42
O=C(N/N=C/c1ccc(F)cc1)c1ccc(N2CCOCC2)cc1	98.98	96.78	99.09	98.22
O=C(N/N=C1\C=CCO1)c1ccc(N2CCOCC2)cc1	98.41	15.04	97.55	96.9
COc1cc(/C=N/NC(=O)c2ccc(N3CCOCC3)cc2)cc(OC)c1OC	97.59	49.68	97.77	96.51
O=C(N/N=C\C=C\c1ccccc1)c1ccc(N2CCOCC2)cc1	97.82	63.16	97.32	98.96
O=C(N/N=C/c1cccc([N+](=O)[O-])c1)c1ccc(N2CCOCC2)cc1	98.4	9.118	98.4	98.04
O=C(N/N=C/c1ccc(Cl)cc1)c1ccc(N2CCOCC2)cc1	98.38	78.09	99.26	98.02
CN(C)c1ccc(/C=N/NC(=O)c2ccc(N3CCOCC3)cc2)cc1	98.49	20.85	98.82	98.09
O=C(N/N=C/c1ccc(O)cc1)c1ccc(N2CCOCC2)cc1	97.53	51.79	97.24	77.81
COc1ccc(/C=N/NC(=O)c2ccc(N3CCOCC3)cc2)cc1	98.1	30.04	97.18	96.24
Cc1ccc(/C=N/NC(=O)c2ccc(N3CCOCC3)cc2)cc1	97.75	24.19	98.18	97.29
